# T cruzi growth-1: T. cruzi intracellular proliferation inhibitors, primary screen, cell-based, beta-gal Tulahuen parasites, NIH3T3 host, luminescence. inhibition, % at 8.34 µM. T. cruzi beta-gal in NIH3T3, GalScreen luminescence, 90 h. AID 624255, 2012. 77,000 tested, 5.9% active;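 active = mean inhibition above about 93%, with at least 55% of replicates each passing it, limit read from the data, passing the limit was not always enough; inconclusive = only one of those two conditions holds; inactive = neither condition holds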
# Pf Dd2 inh: P. falciparum Dd2 growth inhibitors, primary screen, SYBR Green fluorescence, single dose replicates; 72 h; stronger effect = lower value; 94,000 tested, 2.3% active; activity change, % at 10 µM; in the data active = activity change below about -80%; inconclusive = no clear call, values can overlap the other calls
# GASC1 inh: inhibitors of GASC-1 (KDM4C) histone demethylase, primary screen, biochemical, single concentration HTS; inhibition, % at 12.5 µM; Lysine-specific demethylase 4C (Homo sapiens), Q9H3R0; 96,000 tested, 0.15% active; GST-KDM4C 2-372, H3K9me3 peptide, LANCE TR-FRET; AID 720574, 2013;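 active = mean replicate inhibition above about 25%, with at least 55% of replicates also reaching it, limit read from the data, passing the limit was not always enough; inconclusive = only one of those two conditions met; inactive = neither condition met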
# Target sequence (Q9H3R0 2-372 limits assumed): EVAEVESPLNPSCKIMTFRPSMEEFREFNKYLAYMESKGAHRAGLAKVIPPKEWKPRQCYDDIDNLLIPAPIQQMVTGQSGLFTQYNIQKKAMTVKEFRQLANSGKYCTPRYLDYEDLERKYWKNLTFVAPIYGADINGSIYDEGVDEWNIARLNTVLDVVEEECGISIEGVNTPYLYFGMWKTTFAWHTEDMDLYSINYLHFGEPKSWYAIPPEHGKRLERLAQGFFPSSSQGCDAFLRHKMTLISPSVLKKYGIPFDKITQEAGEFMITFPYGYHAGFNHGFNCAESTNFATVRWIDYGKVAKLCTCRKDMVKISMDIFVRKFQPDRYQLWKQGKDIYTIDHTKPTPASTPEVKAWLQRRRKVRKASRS
#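 Assay system: GST-GASC-1 enzyme fragment 2-372 | Amount: 10 nM enzyme | Medium: HEPES buffer, pH 7.5, plus ascorbate | Reagent: H3K9me3 peptide substrate, Fe(II), 2-oxoglutarate | Doses: Single-point compound screen | Incubation: 30 min demethylation and 1 h detection at room temperature | Measured by: LANCE TR-FRET, excitation 340 nm, emissions 618 and 671 nm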
# IDH1 mut inh: inhibitors of IDH1 R132H reductase, primary screen, biochemical, plate reader, single point; diaphorase/resazurin fluorescence, 60 min; 70,000 tested, 0.18% active; inhibition, % at 10 µM; Isocitrate dehydrogenase [NADP] cytoplasmic (Homo sapiens), O75874; in the data active = inhibition above about 34%; inconclusive = no clear call, values can overlap the other calls; inactive = below about 11%;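 note: 0% = DMSO and 100% = no enzyme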
# T cruzi growth-2: T. cruzi intracellular proliferation inhibitors, confirmation, cell-based, NIH3T3 host, beta-gal parasite, luminescence, cherry-pick. shares compounds with T cruzi growth-1. T. cruzi beta-gal in NIH3T3, GalScreen luminescence, 90 h. inhibition, % at 8.35 µM. 5,600 tested, 72% active;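 active = mean replicate inhibition above about 95% and at least 55% of replicates individually reaching it, limit read from the data; inconclusive = only one of the two criteria is met; inactive = neither criterion is met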
# T cruzi growth-3: inhibitors of intracellular T. cruzi replication, confirmation, NIH3T3 host cells, beta-gal parasites, cherry-pick, set 2. shares compounds with T cruzi growth-1. T. cruzi beta-gal in NIH3T3, GalScreen luminescence, 90 h. inhibition, % at 2.09 µM. 5,600 tested, 21% active. AID 651740, 2012;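 active = mean inhibition above about 95%, with at least 55% of replicates also reaching it, limit read from the data; inconclusive = meets just one of the two conditions; inactive = meets neither condition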;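 note: plate controls were neutral control median for no effect and positive control median for full effect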
# NIH3T3 tox: cytotoxicity in mouse NIH/3T3 fibroblasts, confirmation, cytotoxicity control for T. cruzi proliferation inhibitor project, cell-based, cherry-pick, single point | shares compounds with T cruzi growth-1 | NIH/3T3 viability, CellTiter-Glo ATP luminescence, 90 h | cytotoxicity (signal decrease), % at 8.35 µM | 5,600 tested, 14% active;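 active = mean signal decrease across replicates above about 35% based on untreated-well scatter, with enough replicates individually passing, limit read from the data; inconclusive = no rule stated though some were filed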;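 note: 0% = median of neutral control wells and 100% = median of positive control wells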
# 3T3 cytotox 2: NIH/3T3 fibroblast cytotoxicity, confirmation, cytotoxicity control, cell-based, cherry-pick, single point, set 2 | shares compounds with T cruzi growth-1 | NIH/3T3 viability, CellTiter-Glo ATP luminescence, 90 h | inhibition, % at 24.9 µM | 5,600 tested, 56% active;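 active = mean loss of cell viability signal at or above a set limit, and enough replicates individually reaching it; inconclusive = meets only the mean limit or only the replicate share; inactive = meets neither condition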;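 note: 0% = median of neutral control wells and 100% = median of positive control wells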
# An asterisk follows results filed as active; ? = inconclusive; . = no result given. Most compounds without a hit are left out; they make up all but 5.9% or so of the library.
SMILES,T cruzi growth-1,Pf Dd2 inh,GASC1 inh,IDH1 mut inh,T cruzi growth-2,T cruzi growth-3,NIH3T3 tox,3T3 cytotox 2
C[C@@H]1CN([C@@H](C)CO)S(=O)(=O)c2ccc(C#Cc3ccccc3)cc2O[C@H]1CN(C)C(=O)CN(C)C,102.3*,-66.9,0.3,-0.1,99.7*,59.8,7.3,103.2*
C[C@H]1CN([C@@H](C)CO)C(=O)c2cc(C#CC3(O)CCCC3)cnc2O[C@@H]1CN(C)S(=O)(=O)c1ccc(F)cc1,-24.1,11.6,0.2,-0.5,.,.,.,.
OC[C@@H]1Nc2ccc(C#Cc3ccccc3)cc2[C@H]2[C@@H]1CCN2Cc1nccs1,?,-40.3,3.1,.,99.2*,107.3*,31.4,99.0*
CC(C)NC(=O)N(C)C[C@@H]1Oc2ccc(NS(C)(=O)=O)cc2C(=O)N([C@@H](C)CO)C[C@H]1C,23.0,-4.7,-1.2,-1.1,.,.,.,.
COc1ccc2c3c([nH]c2c1)[C@@H](CO)N(C(=O)C1CCOCC1)CC31CCN(S(C)(=O)=O)CC1,.,26.0,0.0,.,.,.,.,.
C[C@H]1CN([C@@H](C)CO)C(=O)c2cccc(NC(=O)C3CCOCC3)c2O[C@@H]1CN(C)C(=O)Nc1ccc(C(F)(F)F)cc1,53.1,3.5,-1.9,-7.0,.,.,.,.
CCC(=O)Nc1ccc2c(c1)OC[C@H](C)N(C(=O)c1ccc(F)cc1)C[C@@H](C)[C@@H](OC)CN(C)C2=O,104.5*,4.4,1.7,0.1,-11.5,0.6,-5.1,-1.5
O=C(Nc1ccccc1F)N1CCCCN2[C@H](C1)[C@H](c1ccc(-c3cccnc3)cc1)[C@@H]2CO,104.3*,20.1,-0.8,.,?,-6.9,-11.4,-12.2
Cc1ccc(S(=O)(=O)N(C)C[C@H]2OCCCC[C@@H](C)Oc3ccc(NC(=O)Nc4ccccc4)cc3C(=O)N([C@@H](C)CO)C[C@@H]2C)cc1,108.9*,-82.6*,-1.4,.,108.8*,62.7,17.7,35.1*
C/C=C/c1ccc2c(c1)O[C@@H](CN(C)Cc1ccccc1F)[C@H](C)CN([C@H](C)CO)S2(=O)=O,113.8*,-5.4,2.2,1.6,97.8*,62.3,50.7*,102.5*
O=C(Nc1ccccc1)N1CCCCN2[C@H](CO)[C@@H](c3ccc(C#Cc4ccccc4)cc3)[C@@H]2C1,109.5*,8.7,-0.5,.,89.4,102.9*,?,104.2*
C[C@H](CO)N1C[C@H](C)[C@@H](CN(C)Cc2ccc(F)cc2)Oc2cc(C#Cc3ccccn3)ccc2S1(=O)=O,126.8*,-33.5,-33.2,0.0,105.8*,102.4*,4.1,-10.1
Cc1ccccc1S(=O)(=O)N1CC[C@@H]2[C@H](CO)Nc3ccc(-c4cccc(C#N)c4)cc3[C@@H]21,16.8,-4.8,-0.9,.,.,.,.,.
C[C@@H]1CN([C@@H](C)CO)C(=O)c2cc(C#Cc3ccccn3)cnc2O[C@H]1CN(C)Cc1cncnc1,104.8*,22.0,2.5,-8.0,101.7*,34.6,-13.3,18.0
C[C@H]1CCCCO[C@@H](CN(C)Cc2ccc3c(c2)OCO3)[C@@H](C)CN([C@@H](C)CO)C(=O)c2cc(N(C)C)ccc2O1,11.0,-9.2,.,0.9,.,.,.,.
C/C=C/c1ccc2c(c1)O[C@H](CN(C)Cc1ccc(F)cc1)[C@H](C)CN([C@@H](C)CO)S2(=O)=O,59.1,3.3,-0.6,-0.3,.,.,.,.
C[C@H](CO)N1C[C@H](C)[C@@H](CN(C)Cc2ccc(Cl)c(Cl)c2)Oc2ccc(NS(C)(=O)=O)cc2CC1=O,?,-13.2,0.7,-10.5,114.8*,82.3,12.8,100.3*
CC(C)NC(=O)Nc1ccc2c(c1)C(=O)N([C@@H](C)CO)C[C@H](C)[C@H](CN(C)S(=O)(=O)c1ccccc1)O2,6.1,16.1,0.9,.,.,.,.,.
Cc1cc(C(=O)Nc2cccc3c2O[C@H](CN(C)S(=O)(=O)c2cccs2)[C@H](C)CN([C@@H](C)CO)C3=O)n(C)n1,-132.3,-14.3,10.7,0.2,.,.,.,.
C/C=C/c1ccc([C@@H]2[C@@H](CNC(=O)CC3CC3)N(C(=O)CC)[C@H]2CO)cc1,112.7*,8.4,1.5,.,9.0,0.2,-15.6,20.5
OC[C@H]1[C@@H](c2ccc(C#CC3CC3)cc2)[C@H]2CN(CCC(F)(F)F)CCCCN21,89.6,-18.0,.,.,.,.,.,.
C[C@H](CO)N1C[C@H](C)[C@@H](CN(C)C(=O)c2ccccc2F)Oc2ncc(C#Cc3cccc(F)c3)cc2C1=O,98.9*,-86.8*,-1.5,0.6,103.4*,36.2,-10.8,-10.4
C[C@@H]1CCCCO[C@@H](CN(C)S(C)(=O)=O)[C@@H](C)CN([C@@H](C)CO)C(=O)c2cc(NC(=O)Cc3ccccc3)ccc2O1,12.4,-29.3,1.6,.,.,.,.,.
COc1ccc(-c2ccc([C@H]3[C@@H](CO)N4CCCCN(C(=O)c5ccc6c(c5)OCO6)C[C@@H]34)cc2)cc1,117.6*,-43.5,0.3,.,107.1*,92.6,45.9*,43.2*
O=C(Nc1ccccc1Cl)N1C[C@H]2[C@@H](c3ccccc31)[C@@H](CO)N2Cc1ccccc1,72.8,1.6,-1.3,.,.,.,.,.
SMILES,T cruzi growth-1,Pf Dd2 inh,GASC1 inh,IDH1 mut inh,T cruzi growth-2,T cruzi growth-3,NIH3T3 tox,3T3 cytotox 2
CCn1c(SCC(=O)Nc2ccc(C)c(C)c2)nnc1-c1ccc(Cl)cc1,.,.,.,0.6,.,.,.,.
COc1ccc(C#Cc2ccc([C@@H]3[C@H](CO)N4CCCCN(C(=O)c5ccncc5)C[C@@H]34)cc2)cc1,105.0*,-31.9,-1.3,.,88.4,74.0,20.9,104.1*
C[C@@H]1CN([C@@H](C)CO)C(=O)c2cccc(NC(=O)C3CCOCC3)c2O[C@H]1CN(C)S(=O)(=O)c1ccccc1,.,3.1,1.2,0.2,.,.,.,.
Cc1noc(C)c1NC(=O)Nc1cccc2c1O[C@H](CN(C)C(=O)NC(C)C)[C@H](C)CN([C@H](C)CO)C2=O,26.7,17.3,1.3,.,.,.,.,.
C[C@H]1CN([C@@H](C)CO)C(=O)c2cccc(NC(=O)Nc3ccc(C(F)(F)F)cc3)c2O[C@@H]1CN(C)Cc1ccc(Cl)c(Cl)c1,?,-25.4,-1.0,4.5,97.9*,106.0*,44.6*,105.4*
C[C@H]1CCCCO[C@H](CN(C)C)[C@@H](C)CN([C@@H](C)CO)C(=O)c2cc(NC(=O)CCCCCC(=O)Nc3ccccc3N)ccc2O1,96.6*,41.0,-0.9,.,101.8*,17.3,8.2,16.8
COc1ccc(CNC(=O)C[C@H]2C[C@H]3c4cc(N(C)C)ccc4O[C@H]3[C@H](CO)O2)cc1,-45.1,-45.4,18.9,-0.8,.,.,.,.
